According to ChEMBL document CHEMBL4354869, “pH-Dependent Grafting of Cancer Cells with Antigenic Epitopes Promotes Selective Antibody-Mediated Cytotoxicity” (J Med Chem, 2020):
The source made the active and inactive calls. No cut-off for these calls is given here. Square brackets hold non-standard residues; d marks the D form. Peptide text beside a SMILES is read from it. * marks the point of attachment. Dnp = O=[N+]([O-])c1ccc(*)c([N+](=O)[O-])c1; Gla = N[C@@H](CC(C(=O)O)C(=O)O)C(=O)O; Aad = N[C@@H](CCCC(=O)O)C(=O)O

Key:
[1] = system: MDA-MB-231; experiment: Induction of opsonization in human MDA-MB-231 cells assessed as increase in recruitment of anti-DNP antibody to cell surface at 1 uM measured after 5 to 10 mins at pH 6 to 7.4 by AlexaFluor-488-conjugated anti-DNP antibody based flow cytometry; assay type: functional
Procedure, shortened: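 Conjugate pre-incubated 1 h RT at 20 μM in 5 mM sodium phosphate pH 9.0, diluted, then pH adjusted with citrate buffer. MDA-MB-231 (350000 cells, suspension) exposed to 1 μM for 5 or 10 min, 37 °C, pH 7.4 or 6.0, washed, stained with 25 μg/mL anti-DNP-A488 30 min at 4 °C, PFA-fixed. Flow cytometry, ≥3000 events; fold over pH 7.4 antibody-only cells.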

[2] = system: Lipid bilayer; experiment: Binding affinity to POPC large unilamellar vesicle at 1:300 ratio measured after 30 mins at pH 5 to 7.4 by circular dichroism spectroscopic analysis
Procedure, shortened: (§1)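 Peptide (20 μM stock in 5 mM sodium phosphate pH 8.0; 7 μM final) mixed with POPC LUVs (extruded, 100 nm pores) at 1:300, pH lowered with HCl, 30 min RT. Far-UV CD 260–200 nm in 0.1 cm cuvette, ≥5 scans averaged, liposome spectrum subtracted; expressed as mean residue molar ellipticity.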

[3] = Drug internalization in human MDA-MB-231 cells assessed as increase in fluorescence at 1 uM measured after 30 mins at pH 6 to 7.4 in presence of FITC-labeled anti-human IgG by flow cytometric method; assay type: ADME, cell-based; conditions: mda-mb-231, pH 6, 0.5 h
Procedure, shortened: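 Control for specificity: MDA-MB-231 treated with 1 μM conjugate at pH 7.4 or 6.0 (5–10 min, 37 °C), washed, then incubated ± 25 μg/mL FITC anti-human IgG in PBS/10% FBS, 30 min at 4 °C, fixed, read by flow cytometry.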

[4] = system: MDA-MB-231; experiment: Induction of opsonization in human MDA-MB-231 cells assessed as increase in recruitment of anti-FITC antibody to cell surface at 1 uM measured after 5 to 10 mins at pH 6 to 7.4 by Alexa Fluor 647 conjugated anti-FITC antibody based flow cytometry; assay type: functional
Procedure, shortened: (§2)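 Cells in suspension (350000 MDA-MB-231) given 1 μM pH-adjusted conjugate for 5 or 10 min at 37 °C, pH 7.4 or 6.0, washed, then Alexa Fluor 647 anti-FITC mouse mAb in PBS/10% FBS 30 min at 4 °C, PFA-fixed. Flow cytometry, ≥3000 events; fold over pH 7.4 antibody-only cells; mean ± SEM, n = 3.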

[5] = system: Lipid bilayer; experiment: Binding affinity to POPC large unilamellar vesicle at 1:300 ratio measured after 30 mins at pH 5 by circular dichroism spectroscopic analysis; procedure, shortened: as §1
[6] = system: Lipid bilayer; experiment: Binding affinity to POPC large unilamellar vesicle at 1:300 ratio measured after 30 mins at pH 5 to 7.4 by tryptophan fluorescence spectroscopic analysis
Procedure, shortened: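 Peptide (7 μM final, from 20 μM stock in 5 mM sodium phosphate pH 8.0) with extruded 100 nm POPC LUVs at 1:300; pH set with HCl, 30 min RT before tryptophan emission spectra were recorded.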

[7] = system: MDA-MB-231; experiment: Induction of opsonization in human MDA-MB-231 cells assessed as increase in recruitment of anti-FITC antibody to cell surface at 1 uM measured after 5 to 10 mins at pH 6 by Alexa Fluor 647 conjugated anti-FITC antibody based flow cytometry relative to pH 7.4; assay type: functional; procedure, shortened: as §2

Row | Structure (SMILES) | Activity [1] | Activity [2] | Drug uptake [3] | Activity [4] | Activity [5] | Activity [6] | fold change (FC) [7]
1 | CC[C@H](C)[C@H](NC(=O)[C@@H]1CCCN1C(=O)[C@H](CC(N)=O)NC(=O)[C@H](CCC(N)=O)NC(=O)[C@H](CCC(=O)O)NC(=O)[C@@H](N)CCCCNc1ccc([N+](=O)[O-])cc1[N+](=O)[O-])C(=O)N[C@@H](Cc1ccc(O)cc1)C(=O)N[C@@H](Cc1c[nH]c2ccccc12)C(=O)N[C@@H](C)C(=O)N[C@@H](CCCNC(=N)N)C(=O)N[C@@H](Cc1ccc(O)cc1)C(=O)N[C@@H](C)C(=O)N[C@@H](CC(=O)O)C(=O)N[C@@H](Cc1c[nH]c2ccccc12)C(=O)N[C@@H](CC(C)C)C(=O)N[C@@H](Cc1ccccc1)C(=O)N[C@H](C(=O)N[C@H](C(=O)N1CCC[C@H]1C(=O)N[C@@H](CC(C)C)C(=O)N[C@@H](CC(C)C)C(=O)N[C@@H](CC(C)C)C(=O)N[C@@H](CC(C)C)C(=O)N[C@@H](CC(=O)O)C(=O)N[C@@H](CC(C)C)C(=O)N[C@@H](C)C(=O)N[C@@H](CC(C)C)C(=O)N[C@@H](CC(C)C)C(=O)N[C@H](C(=O)N[C@@H](CC(=O)O)C(=O)N[C@@H](C)C(=O)N[C@@H](CC(=O)O)C(=O)N[C@@H](CCC(=O)O)C(=O)NCC(=O)N[C@H](C(=O)NCC(N)=O)[C@@H](C)O)C(C)C)[C@@H](C)O)[C@@H](C)O (H-K(Dnp)EQNPIYWARYADWLFTTPLLLLDLALLVDADEGTG-NH2) | Active | Active | Not Active | – | – | – | –
2 | CC[C@H](C)[C@H](NC(=O)[C@@H]1CCCN1C(=O)[C@H](CC(N)=O)NC(=O)[C@H](CCC(N)=O)NC(=O)[C@H](CCC(=O)O)NC(=O)[C@H](CSC1CC(=O)N(CCC(=O)NOCCOCCOCCOCCOCCOCCOCCOCCOCCOCCOCCOCCOCCOCCOCCOCCOCCOCCOCCOCCOCCOCCOCCOCCC(=O)NCCCNC(=O)c2ccc(-c3c4ccc(=O)cc-4oc4cc(O)ccc34)c(C(=O)O)c2)C1=O)NCC(N)=O)C(=O)N[C@@H](Cc1ccc(O)cc1)C(=O)N[C@@H](Cc1c[nH]c2ccccc12)C(=O)N[C@@H](C)C(=O)N[C@@H](CCCNC(=N)N)C(=O)N[C@@H](Cc1ccc(O)cc1)C(=O)N[C@@H](C)C(=O)N[C@@H](CC(=O)O)C(=O)N[C@@H](Cc1c[nH]c2ccccc12)C(=O)N[C@@H](CC(C)C)C(=O)N[C@@H](Cc1ccccc1)C(=O)N[C@H](C(=O)N[C@H](C(=O)N1CCC[C@H]1C(=O)N[C@@H](CC(C)C)C(=O)N[C@@H](CC(C)C)C(=O)N[C@@H](CC(C)C)C(=O)N[C@@H](CC(C)C)C(=O)N[C@@H](CC(=O)O)C(=O)N[C@@H](CC(C)C)C(=O)N[C@@H](C)C(=O)N[C@@H](CC(C)C)C(=O)N[C@@H](CC(C)C)C(=O)N[C@H](C(=O)N[C@@H](CC(=O)O)C(=O)N[C@@H](C)C(=O)N[C@@H](CC(=O)O)C(=O)N[C@@H](CCC(=O)O)C(=O)NCC(=O)N[C@H](C(=O)NCC(N)=O)[C@@H](C)O)C(C)C)[C@@H](C)O)[C@@H](C)O (some centres undefined) | – | – | – | Active | Active | Active | –
3 | CC[C@H](C)[C@H](NC(=O)[C@@H]1CCCN1C(=O)[C@H](CC(N)=O)NC(=O)[C@H](CCC(N)=O)NC(=O)[C@H](CCC(=O)O)NC(=O)[C@H](CSC1CC(=O)N(CCC(=O)NOCCOCCOCCOCCOCCOCCC(=O)NCCCNC(=O)c2ccc(-c3c4ccc(=O)cc-4oc4cc(O)ccc34)c(C(=O)O)c2)C1=O)NCC(N)=O)C(=O)N[C@@H](Cc1ccc(O)cc1)C(=O)N[C@@H](Cc1c[nH]c2ccccc12)C(=O)N[C@@H](C)C(=O)N[C@@H](CCCNC(=N)N)C(=O)N[C@@H](Cc1ccc(O)cc1)C(=O)N[C@@H](C)C(=O)N[C@@H](CC(=O)O)C(=O)N[C@@H](Cc1c[nH]c2ccccc12)C(=O)N[C@@H](CC(C)C)C(=O)N[C@@H](Cc1ccccc1)C(=O)N[C@H](C(=O)N[C@H](C(=O)N1CCC[C@H]1C(=O)N[C@@H](CC(C)C)C(=O)N[C@@H](CC(C)C)C(=O)N[C@@H](CC(C)C)C(=O)N[C@@H](CC(C)C)C(=O)N[C@@H](CC(=O)O)C(=O)N[C@@H](CC(C)C)C(=O)N[C@@H](C)C(=O)N[C@@H](CC(C)C)C(=O)N[C@@H](CC(C)C)C(=O)N[C@H](C(=O)N[C@@H](CC(=O)O)C(=O)N[C@@H](C)C(=O)N[C@@H](CC(=O)O)C(=O)N[C@@H](CCC(=O)O)C(=O)NCC(=O)N[C@H](C(=O)NCC(N)=O)[C@@H](C)O)C(C)C)[C@@H](C)O)[C@@H](C)O (some centres undefined) | – | – | – | Active | – | Active | –
4 | CC[C@H](C)[C@H](NC(=O)[C@@H]1CCCN1C(=O)[C@H](CC(N)=O)NC(=O)[C@H](CCC(N)=O)NC(=O)[C@H](CCC(=O)O)NC(=O)[C@@H](N)CCCCNc1ccc([N+](=O)[O-])cc1[N+](=O)[O-])C(=O)N[C@@H](Cc1ccc(O)cc1)C(=O)N[C@@H](Cc1c[nH]c2ccccc12)C(=O)N[C@@H](C)C(=O)N[C@@H](CCCNC(=N)N)C(=O)N[C@@H](Cc1ccc(O)cc1)C(=O)N[C@@H](C)C(=O)N[C@@H](CC(C(=O)O)C(=O)O)C(=O)N[C@@H](Cc1c[nH]c2ccccc12)C(=O)N[C@@H](CC(C)C)C(=O)N[C@@H](Cc1ccccc1)C(=O)N[C@H](C(=O)N[C@H](C(=O)N1CCC[C@H]1C(=O)N[C@@H](CC(C)C)C(=O)N[C@@H](CC(C)C)C(=O)N[C@@H](CC(C)C)C(=O)N[C@@H](CC(C)C)C(=O)N[C@@H](CCCC(=O)O)C(=O)N[C@@H](CC(C)C)C(=O)N[C@@H](C)C(=O)N[C@@H](CC(C)C)C(=O)N[C@@H](CC(C)C)C(=O)N[C@H](C(=O)N[C@@H](CC(=O)O)C(=O)N[C@@H](C)C(=O)N[C@@H](CC(=O)O)C(=O)N[C@@H](CCC(=O)O)C(=O)NCC(=O)N[C@H](C(=O)NCC(N)=O)[C@@H](C)O)C(C)C)[C@@H](C)O)[C@@H](C)O (H-K(Dnp)EQNPIYWARYA[Gla]WLFTTPLLLL[Aad]LALLVDADEGTG-NH2) | Active | Active | Not Active | – | – | – | –
5 | CC[C@H](C)[C@H](NC(=O)[C@@H]1CCCN1C(=O)[C@H](CC(N)=O)NC(=O)[C@H](CCC(N)=O)NC(=O)[C@H](CCC(=O)O)NC(=O)[C@H](CSC1CC(=O)N(CCC(=O)NOCCOCCOCCOCCOCCOCCOCCOCCOCCOCCOCCOCCC(=O)NCCCNC(=O)c2ccc(-c3c4ccc(=O)cc-4oc4cc(O)ccc34)c(C(=O)O)c2)C1=O)NCC(N)=O)C(=O)N[C@@H](Cc1ccc(O)cc1)C(=O)N[C@@H](Cc1c[nH]c2ccccc12)C(=O)N[C@@H](C)C(=O)N[C@@H](CCCNC(=N)N)C(=O)N[C@@H](Cc1ccc(O)cc1)C(=O)N[C@@H](C)C(=O)N[C@@H](CC(=O)O)C(=O)N[C@@H](Cc1c[nH]c2ccccc12)C(=O)N[C@@H](CC(C)C)C(=O)N[C@@H](Cc1ccccc1)C(=O)N[C@H](C(=O)N[C@H](C(=O)N1CCC[C@H]1C(=O)N[C@@H](CC(C)C)C(=O)N[C@@H](CC(C)C)C(=O)N[C@@H](CC(C)C)C(=O)N[C@@H](CC(C)C)C(=O)N[C@@H](CCC(=O)O)C(=O)N[C@@H](CC(C)C)C(=O)N[C@@H](C)C(=O)N[C@@H](CC(C)C)C(=O)N[C@@H](CC(C)C)C(=O)N[C@H](C(=O)N[C@@H](CC(=O)O)C(=O)N[C@@H](C)C(=O)N[C@@H](CC(=O)O)C(=O)N[C@@H](CCC(=O)O)C(=O)NCC(=O)N[C@H](C(=O)NCC(N)=O)[C@@H](C)O)C(C)C)[C@@H](C)O)[C@@H](C)O (some centres undefined) | – | – | – | Active | – | Active | 2.9
